An excerpt weighted towards active compounds, which were near 2.7% of everything screened.
FLuc stim CS = FLuc activators, initial screening, artefact control for FLuc-dependent activation tests, biochemical, ATPlite luminescence; Luciferin 4-monooxygenase (Photinus pyralis), P08659; ATPlite luciferase biochemical, 10 min; 0 = ATP-free wells, 1 = DMSO control; activation factor at 10 µM; 200,000 tested, under 10 active; AID 1027, 2008;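 active = luciferase activation factor, scaled between plate controls, of at least 2 with compound at 10 µM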
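Assay system – cell-free luciferase reagent · Medium – PBS-based ATP solution · Dosing – test compounds dosed from 2 mM stocks in 100% DMSO · Timing – 10 min, room temperature · Technique – light output (luminescence) · Measure – luminescence gain marking luciferase activators · Controls – No-ATP low control, compound-free enzyme-plus-ATP high control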
Redox H2O2 prof = compounds producing H2O2 with reducing agent – biochemical, NIH compound library profiling, artefact control for MLSCN library redox annotation, primary screen; activation, % at 10 µM; 200,000 compounds, 0.03% hits; AID 878, 2007; DTT-dependent redox cycling H2O2, phenol red/HRP absorbance; 100% = 100 µM peroxide control, 0% = buffer;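 active = activation of at least 50% relative to the plate's high and low controls in the primary single-dose screen; inactive = activation below 50%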;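 also: compound incubated with DTT at 0.8 mM final as the reducing agent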
Measles CPE = compounds protecting cells from measles virus cytopathic effect, primary screen, measles RdRp inhibitor project, single point, MLSMR library, absorbance; Measles virus-infected cells, CPE protection; protection (pct of control), % at 4 µM; 140,000 compounds, 1.5% hits; AID 841, 2007; in the data active = protection mostly above about 24%, no sharp cut-off; inactive = mostly below about 26%
ABCG2 block = ABCG2 efflux pump inhibitors, primary screen, multiplex with ABCB1, IgMXP3 cells, flow cytometry | AID 1325, 2008 | JC-1 efflux | 190,000 compounds, 0.1% hits | inhibition, % at 6.6 µM | Broad substrate specificity ATP-binding cassette transporter ABCG2 (Homo sapiens), Q9UNQ0;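 active = inhibition above 80%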;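 also: 0% = DMSO and 100% = nicardipine control wells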
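Test system: IgMXP3 (ABCG2) plus far-red-tagged CCRF-Adr (ABCB1) cells. Reagent: JC-1 dye as substrate. Timing: 10 min exposure at 25 °C with rotation, no wash. Measured by: flow cytometric JC-1 green MFI at 530 nm. Read-out: percent efflux inhibition, scaled nicardipine 100% to DMSO 0%. Control set: nicardipine and DMSO wells.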
FLuc inh counter = firefly luciferase enzyme inhibitors, primary screen, artefact control for luciferase-based inhibitor screens, biochemical, luminescence, ATPLite; 10 min; inhibition, % at 10 µM; 200,000 compounds, 1.5% hits; AID 1006, 2008;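 active = inhibition above about 50% when tested at 10 µM, limit read from the data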
ABCB1 block = ABCB1 efflux pump inhibitors, primary screen, cell-based, multiplex, flow cytometry, ABCG2 counter-screen; ATP-dependent translocase ABCB1 (Homo sapiens), P08183; CCRF-Adr cells, JC-1 efflux; inhibition, % at 6.6 µM; 190,000 compounds, 0.067% hits; in the data active = inhibition above about 40%;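 also: 0% = vehicle and 100% = reference inhibitor; higher value means more JC-1 retained so stronger ABCB1 efflux block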
Target sequence (P08183 whole entry, looked up): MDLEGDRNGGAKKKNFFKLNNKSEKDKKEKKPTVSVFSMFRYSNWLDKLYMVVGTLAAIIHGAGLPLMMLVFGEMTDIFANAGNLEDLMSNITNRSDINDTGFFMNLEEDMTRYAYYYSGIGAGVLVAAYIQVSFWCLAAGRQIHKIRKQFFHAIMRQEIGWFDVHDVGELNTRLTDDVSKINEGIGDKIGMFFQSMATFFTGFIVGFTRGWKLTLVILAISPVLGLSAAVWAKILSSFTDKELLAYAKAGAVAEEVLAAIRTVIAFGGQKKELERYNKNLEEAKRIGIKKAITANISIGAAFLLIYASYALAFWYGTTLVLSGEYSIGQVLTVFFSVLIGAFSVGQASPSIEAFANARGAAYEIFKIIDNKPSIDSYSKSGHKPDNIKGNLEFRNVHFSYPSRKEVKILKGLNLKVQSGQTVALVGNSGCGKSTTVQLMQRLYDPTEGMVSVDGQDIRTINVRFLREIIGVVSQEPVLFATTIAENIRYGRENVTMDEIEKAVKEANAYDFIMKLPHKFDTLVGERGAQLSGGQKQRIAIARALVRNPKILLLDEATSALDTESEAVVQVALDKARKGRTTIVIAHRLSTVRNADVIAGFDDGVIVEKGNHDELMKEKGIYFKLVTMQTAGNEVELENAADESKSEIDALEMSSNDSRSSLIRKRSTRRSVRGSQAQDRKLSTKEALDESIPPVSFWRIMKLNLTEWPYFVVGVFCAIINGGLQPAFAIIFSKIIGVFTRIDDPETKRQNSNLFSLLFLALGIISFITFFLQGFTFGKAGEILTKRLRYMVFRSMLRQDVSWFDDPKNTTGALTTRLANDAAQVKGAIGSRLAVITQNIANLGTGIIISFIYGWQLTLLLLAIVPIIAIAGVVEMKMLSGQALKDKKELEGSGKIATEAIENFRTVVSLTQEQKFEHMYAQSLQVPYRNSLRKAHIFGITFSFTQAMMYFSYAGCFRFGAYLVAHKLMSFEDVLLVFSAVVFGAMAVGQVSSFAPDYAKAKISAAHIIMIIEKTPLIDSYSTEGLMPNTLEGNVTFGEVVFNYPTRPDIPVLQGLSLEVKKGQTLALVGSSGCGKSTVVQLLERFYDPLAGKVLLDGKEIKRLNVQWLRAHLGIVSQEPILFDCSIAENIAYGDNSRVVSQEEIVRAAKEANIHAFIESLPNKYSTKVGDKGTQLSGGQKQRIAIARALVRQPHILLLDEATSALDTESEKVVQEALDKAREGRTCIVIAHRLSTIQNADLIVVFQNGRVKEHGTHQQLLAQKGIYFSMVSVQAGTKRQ
* = called active by the depositor; . = not tested or not shown.

SMILES	FLuc stim CS	Redox H2O2 prof	Measles CPE	ABCG2 block	FLuc inh counter	ABCB1 block
COC(=O)c1nc(NC(=O)c2ccc(Br)cc2)n[nH]1	1	0.2	3.6	1.0	-0.1	0.1
CCN(CC)S(=O)(=O)c1ccc(Cl)c(C(=O)Nc2cc(C)nn2-c2ccccc2)c1	1	-0.9	14.4	3.9	-1.8	1.0
O=C(/C=C/c1ccc(Cl)cc1)NCc1ccco1	0.9	0.2	18.5*	16.4	12.4	0.3
Cc1nc2ncnn2c(C)c1CCC(=O)N1CCc2ccccc21	1	-2.5	39.6*	3.0	-4.3	0.7
COc1ccccc1-n1c(SCC(=O)Nc2ccc3c(c2)OCO3)nc2c(c1=O)SCC2	1	2.4	14.6	-0.6	-4.6	0.3
O=C1C2C3C=CC(CC3)C2C(=O)N1/N=C/c1ccc(O)cc1 (configuration not stated)	0.4	-8.2	16.8	1.7	63.0*	0.4
Cc1ccc2c(c1)N(C(=O)CCC(=O)O)CCO2	1.1	0.4	27.8*	0.3	-5.2	-0.1
CCC(C(=O)O)P(=O)(c1ccc(Cl)cc1)c1ccc(Cl)cc1 (configuration not stated)	1	-0.2	.	4.7	-2.2	-0.1
Cc1ccc(C(=O)/C=C/c2ccc(F)cc2)o1	0.2	0.2	3.3	27.9	84.8*	1.5
COc1cccc(/C=C/C(=O)Nc2cccc(C(C)=O)c2)c1OC	0.3	-2.0	.	-3.4	67.5*	-1.4
O=C(COc1ccc(S(=O)(=O)N2CCOCC2)cc1)Nc1ccccc1C(F)(F)F	1	0.1	8.2	-0.1	-3.0	-0.1
CCS(=O)(=O)N1Cc2ccccc2CC1C(=O)N1CCN(c2ccccc2)CC1 (configuration not stated)	1	2.4	61.8*	-0.2	0.1	-0.1
O=C(NCc1ccc2c(c1)OCO2)c1cccs1	1.1	-2.6	20.4	3.0	-8.4	0.1
C/C(=N\Nc1nc2ccccc2s1)c1ccc(Br)s1	1	-1.5	.	2.1	0.9	-0.8
C=CCn1c(C)cc(C(=O)COC(=O)CNC(=O)c2ccccc2)c1C	0.8	-0.7	25.7*	1.9	16.5	0.8
O=C(CCc1ccc(CCC(=O)c2cccs2)s1)c1cccs1	1	-1.6	1.3	3.1	-3.9	0.3
O=c1cc(/C=C/c2c(F)cccc2Cl)[nH]c2ccccc12	1	0.3	12.3	37.1	-3.6	-0.1
NCc1ccc(-c2nc3ccccc3o2)cc1	1	.	.	.	4.1	.
O=S(=O)(c1cccc2cccc(Cl)c12)N1CCCC1	1	0.2	.	31.4	-2.6	0.8
O=C(/C=C/c1ccc(Cl)cc1)Nc1ccccc1N1CCOCC1	1	0.0	15.1	7.4	4.8	1.1
CC(C)NC(=O)c1ccccc1-c1nc(-c2ccccc2Cl)no1	0.9	0.1	14.8	-3.6	14.8	-2.1
CC(C)c1nc(SCC(=O)c2ccccc2)c2c(=O)n(C)c(=O)n(C)c2n1	1.1	-1.5	0.8	-1.3	-9.1	-1.6
Cc1cccc(Oc2cc([N+](=O)[O-])cc3c2C(=O)Nc2ccccc2O3)c1	1	0.5	6.3	20.6	-4.3	8.7
C(/CCc1ccccc1)=N\Nc1nc2ccccc2[nH]1	0.2	-0.9	.	2.0	83.9*	0.1
CC(C)OCCCNS(=O)(=O)c1ccc2ccccc2c1	1.1	0.1	30.1*	-0.2	-5.4	-0.1
SMILES	FLuc stim CS	Redox H2O2 prof	Measles CPE	ABCG2 block	FLuc inh counter	ABCB1 block
c1ccc(-n2ncc3c(N4CCCCC4)ncnc32)cc1	0.1	-0.9	9.3	2.8	89.3*	0.5
CC(C)(C)c1ccc(-c2conc2N)cc1	0.4	-0.5	3.7	0.9	61.2*	0.0
COc1cc2c(cc1OC)C(c1ccc(-c3ccccc3Cl)o1)=NCC2	0.4	0.3	5.9	7.7	61.5*	1.5
CCCn1c(=O)n(N)c2ccccc21	1.1	-0.5	17.9	4.8	-6.9	0.7
CN(C(=O)c1ccccc1)c1nc2ccccc2s1	0.2	2.2	25.8	30.1	84.0*	0.2
CC(C)CC1NC(=O)N(CC(=O)N2CCN(S(=O)(=O)c3ccccc3)CC2)C1=O (configuration not stated)	1.1	2.4	1.7	0.6	-6.6	0.1
Cc1cccc(Nc2nc3c(s2)CCCC3)c1	0.9	-0.2	16.4	-1.0	11.9	-0.2
Cc1cc2nnc(SCC(=O)NCC3CCCO3)n2c2ccccc12 (configuration not stated)	1	-0.6	.	3.3	-4.0	0.0
S=c1nn[nH]n1C12CC3CC(CC(C3)C1)C2	1.1	-0.2	34.2*	-0.1	-6.5	0.3
Cc1[nH]n(-c2cccc(Cl)c2)c(=O)c1C=NCc1ccco1	0.3	0.3	.	2.0	65.2*	0.4
O=C(N=Nc1c(O)[nH]c2ccccc12)c1ccc2c(c1)OCO2	0.1	-1.4	.	12.4	93.1*	0.7
COc1ccc(-c2nnn(CC(=O)c3ccc4c(c3)OCCO4)n2)cc1OC	1	1.1	27.0*	3.9	-1.6	1.4
Cc1ccc(/C=N/Nc2nc(C(C)(C)C)cs2)o1	1	0.3	9.2	0.0	0.1	-0.2
O=C(/C=C/Nc1ccc(F)c(F)c1)c1ccc(Br)cc1	0.8	-0.6	5.9	5.7	16.7	-0.4
CC(C)Oc1ccc(C(CC(=O)O)NC(=O)C(Sc2ccccc2)c2ccccc2)cc1 (configuration not stated)	1.1	3.6	.	0.1	-8.2	0.2
O=C(Nc1ccccn1)c1sc2cccc(F)c2c1Cl	0.2	0.1	.	0.7	80.7*	-1.7
CC(=O)Nc1ccc(NC(=O)Oc2ccccc2)cc1	1	0.4	13.3	0.0	0.8	0.0
N/C(=N\N=C\c1ccc2c(c1)OCO2)c1nonc1N	0.2	-0.6	3.0	-10.1	78.5*	-4.9
COc1ccc(Cl)cc1NC(=O)C/C(C)=N/NC(=O)Cc1ccccc1	1	-0.5	.	-0.2	-4.7	-0.4
O=C(Nc1ccccc1)Nc1cc([N+](=O)[O-])ccc1F	1	0.2	5.4	11.1	-0.4	0.6
Cc1ccccc1OCC(=O)N/N=C/c1ccco1	1	2.2	44.5*	0.9	-1.2	-0.3
Cc1nc2sc(-c3ccccc3)cc2c(=O)[nH]1	0.1	0.1	2.2	25.7	90.1*	-0.1
Cc1ccn2cc(-c3ccc4c(c3)NC(=O)CO4)nc2c1	0.2	-0.3	.	2.9	82.7*	0.2
CCOC(=O)c1ccc(-c2cccc(C(F)(F)F)c2)nc1C	1	2.5	4.4	7.9	-4.2	0.8
